# Measurements reported in PubChem BioAssay.
# Active and inactive are the calls of the source.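 Rule for the calls, unless noted: active = GFP response above 150% of the DMSO level; inconclusive = fewer than 70 events counted for a yeast strain; inactive = the rest.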
# Legend:
# [1] = hit retest on RPL19A-GFP reporter strain – cell-based, S. cerevisiae, flow cytometry, cherry picks, mother/daughter gates, confirmation (AID 2270;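 active = GFP response below 50% of the DMSO control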); settings: 3 h, at 10 µM, stronger effect = lower value, 100 = same GFP as DMSO wells
# [2] = yeast TOR pathway reporter LAP4-GFP change – cell-based, cherry picks, flow cytometry, mother/daughter gates, confirmation (AID 2271;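 active = GFP response above 150% of the DMSO control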;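 note: ratio of sample to DMSO plate mean so 100% equals DMSO level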); settings: S. cerevisiae LAP4-GFP strain, 3 h, at 10 µM, stronger effect = higher value, 100 means same as DMSO control
# Summary of the method: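 Test system: GFP-fusion yeast strain / Amount: 0.2 OD600 cells / Buffer or medium: SC medium / Dosing: 10 µM single dose / Incubation: compound exposure 3 h at 30 °C, end-over-end rotation / Detection: HT flow cytometry, GFP fluorescence channel / Evaluation: median GFP fluorescence as percent of plate-mean DMSO wells / Control set: DMSO-only negative wells, rapamycin 400 ng/mL positive wells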
# [3] = TOR pathway reporter MEP2-GFP, retest of hits – S. cerevisiae, flow cytometry GFP, cherry picks, confirmation (AID 2272;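 active = GFP response above 150% of the DMSO control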;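 note: ratio of well signal to plate DMSO mean so 100% equals DMSO level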); settings: S. cerevisiae MEP2-GFP strain, 3 h, at 10 µM, stronger effect = higher value
# [4] = yeast AGP1-GFP fluorescence change, single-dose – cell-based, flow cytometry, S. cerevisiae, cherry picks, confirmation (AID 2273);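 note: median GFP channel fluorescence over the whole cell population gate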; settings: S. cerevisiae AGP1-GFP strain, 3 h, at 10 µM
# [5] = TOR pathway CIT2 reporter hit retest – S. cerevisiae, GFP fusion, cherry picks, mother/daughter gates, confirmation (AID 2274); settings: S. cerevisiae CIT2-GFP strain, flow cytometry, 3 h, at 10 µM, stronger effect = higher value
# [6] = measured here: daughter cell gate
# [7] = measured here: mother cell gate
# [8] = measured here: daughter cell gate response
# [9] = measured here: mother cell gate response
Structure (SMILES),GFP response vs DMSO [1],"GFP response vs DMSO [1, 6] [%]","GFP response vs DMSO [1, 7] [%]",GFP response relative to DMSO [2],"GFP response relative to DMSO [2, 8] [%]","GFP response relative to DMSO [2, 9] [%]",GFP response vs DMSO [3],"GFP response, % of DMSO [4]","GFP response, % of DMSO [5]","GFP response, % of DMSO [5, 6] [%]","GFP response, % of DMSO [5, 7] [%]"
O=c1[nH]c(CCl)nc2cc(-c3ccc(Cl)cc3)sc12,95.8% (inactive),94.4,98.5,101% (inactive),99.1,100,107% (inactive),96.5% (inactive),93% (inactive),92,78.5
COCCNC(=O)/C(C#N)=C/c1c(N2CC(C)OC(C)C2)nc2ccccn2c1=O (stereo not drawn),100% (inactive),98.6,100,98.2% (inactive),95.9,97.3,103% (inactive),98.8% (inactive),102% (inactive),101,101
CC(C)c1nnc(NC(=O)c2nc(S(=O)(=O)Cc3ccc(F)cc3)ncc2Cl)s1,95.8% (inactive),96,96.9,101% (inactive),102,99.5,99.5% (inactive),102% (inactive),99.3% (inactive),100,100
CCOc1ccc(S(=O)(=O)N2CCc3ccccc3C2)cc1,99.7% (inactive),97.8,100,101% (inactive),95,102,97.5% (inactive),96.2% (inactive),92.1% (inactive),92.7,91
Cc1ccc(NS(=O)(=O)c2ccc(CCC(=O)N3CCOCC3)cc2)cc1,94.6% (inactive),94.6,94.9,95.4% (inactive),96,95.1,96.2% (inactive),102% (inactive),101% (inactive),103,101
Cc1[nH]n(-c2ncc(-c3ccccc3)s2)c(=O)c1C(c1ccc(Cl)cc1)C(C#N)C#N (stereo not drawn),94.5% (inactive),98.1,91.6,156% (active),136,159,106% (inactive),100% (inactive),95.8% (inactive),101,89.3
CN1CC(=O)NC1=NC(=O)C12CC3CC(CC(C3)C1)C2,95% (inactive),93.9,96,102% (inactive),97.9,103,97.5% (inactive),92.3% (inactive),93.5% (inactive),94.6,92.1
O=C(OCc1cccc([N+](=O)[O-])c1)c1cnccn1,98.5% (inactive),99.5,97.1,102% (inactive),97.5,105,103% (inactive),97% (inactive),98.6% (inactive),101,96
Cc1ccc(/C=N\NC(=O)c2cc(OCC(F)(F)F)ccc2OCC(F)(F)F)cc1,100% (inactive),101,100,91.5% (inactive),91.2,92.9,94.1% (inactive),102% (inactive),105% (inactive),108,106
O=C(O)c1ccn2c(C(=O)c3ccc(Cl)cc3)c(-c3ccccc3)cc2c1,96.2% (inactive),92.3,99.8,114% (inactive),107,115,104% (inactive),94.7% (inactive),92.1% (inactive),89,92.1
Cc1cccc(N2C(=O)c3cccc4c(N(C)CCO)ccc(c34)C2=O)c1,98.8% (inactive),96.9,99,110% (inactive),106,109,103% (inactive),101% (inactive),105% (inactive),105,104
CN1CCN(CCCCOc2ccccc2C=O)CC1,99.5% (inactive),97.8,101,97.4% (inactive),97.2,99.3,104% (inactive),102% (inactive),97.8% (inactive),94.8,98.7
O=C(OCCCOC(=O)c1ccc(Br)o1)c1ccc(Br)o1,98.2% (inactive),95.3,98,108% (inactive),108,109,103% (inactive),102% (inactive),97.2% (inactive),97.6,97.1
